# STEP block: blocks human striatal-enriched tyrosine phosphatase. P54829. recombinant STEP, OMFP fluorogenic substrate, fluorescence. inhibition, % at 20 µM. 0.25% of 360,000 active. AID 588621;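 active = inhibition at 20 µM, scaled per plate between control wells, above about 37%, limit read from the data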;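 note: 0% = DMSO with enzyme and substrate and 100% = substrate only without enzyme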
#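 material = STEP tyrosine phosphatase | reagent = fluorogenic phosphatase substrate OMFP at 25 µM final | doses = single compound dose of 20 µM, 1% DMSO final | schedule = 20 min reaction, room temperature, in the dark | measured by = fluorescence, 480/540 nm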
# Scp-1 inhibitor: inhibitors of human Scp-1 phosphatase; Recombinant Scp1, phosphopeptide, malachite green phosphate absorbance; 0.88% of 340,000 active; inhibition, % at 20 µM; Q9GZU7;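 active = inhibition above about 50% at 20 µM, limit read from the data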;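 note: plate controls were DMSO wells with enzyme for no effect and wells lacking enzyme for full effect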
# Target sequence (Q9GZU7 76-261 limits assumed): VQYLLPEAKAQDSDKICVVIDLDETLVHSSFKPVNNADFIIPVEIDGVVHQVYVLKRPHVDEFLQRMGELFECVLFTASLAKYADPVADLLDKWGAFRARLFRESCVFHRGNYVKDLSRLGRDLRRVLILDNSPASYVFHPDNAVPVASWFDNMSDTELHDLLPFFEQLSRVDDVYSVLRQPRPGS
#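 Material – SCP-1 phosphatase catalytic domain, residues 76-261 · Buffer or medium – Acidic Tris acetate buffer with magnesium and detergent · Also added – Phospho 17-mer peptide substrate · Compound – single 20 µM dose, 1% DMSO · Times – 45 min room-temperature reaction, 5 min colour, 30 min stabiliser · Technique – Phosphate-binding colour reagent, absorbance read at 630 nm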
# DNMT1 inh: DNMT1 (human) enzyme inhibition; P26358; DNMT1 molecular beacon, Hinp1I cleavage, fluorescence; inhibition (reported as % activation of signal), % at 10 µM; 0.83% of 360,000 active; in the data active = inhibition above about 50%
# CASP6 VEID inh: inhibitors of human caspase-6 | P55212 | inhibition, % at 12.5 µM | purified caspase-6, Z-VEID-R110 cleavage fluorescence | 0.53% of 350,000 active | AID 686996;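 active = mean inhibition across replicates at least about 35%, with every replicate also reaching that limit, limit read from the data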;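 note: 0% = median of neutral control wells and 100% = no fluorescence left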
# LMPTP inh: LMPTP (human) inhibition | inhibition, % at 20 µM | P24666 | AID 651560 | recombinant LMPTP-A, OMFP fluorogenic substrate, fluorescence intensity | 0.22% of 360,000 active;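 active = compounds that cut the enzyme signal by at least half of the control window in the single-dose screen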;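 note: plate controls were DMSO wells with enzyme plus substrate for no effect and substrate without enzyme for full effect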
# Target sequence (P24666 whole entry, looked up): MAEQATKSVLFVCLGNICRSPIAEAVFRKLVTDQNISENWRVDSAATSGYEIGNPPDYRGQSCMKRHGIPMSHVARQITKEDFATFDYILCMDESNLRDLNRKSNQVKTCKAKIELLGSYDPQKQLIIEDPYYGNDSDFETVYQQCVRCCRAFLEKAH
#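 Material: LMPTP-A; amount: 0.625 nM enzyme; doses: single 20 µM dose; times: reaction 50 min, room temperature, dark; technique: fluorescence intensity of OMFP turnover product; benchmarks: no-enzyme and uninhibited controls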
# SUMO1 PPI mod: alters human SUMO1 binding to SIM partners; P63165; SUMO1 binding to a labelled peptide, TR-FRET, 1 h; inhibition, % at 20 µM; 0.33% of 360,000 active; in the data active = inhibition above about 37%
# Target sequence (P63165 whole entry, looked up): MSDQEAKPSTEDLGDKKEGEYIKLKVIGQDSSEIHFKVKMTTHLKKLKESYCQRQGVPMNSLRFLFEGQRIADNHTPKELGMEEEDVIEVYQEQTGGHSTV
# Scp-1 conf: confirmation of human Scp-1 phosphatase inhibitors. shares compounds with Scp-1 inhibitor. recombinant SCP-1 catalytic domain, phosphate release, malachite green absorbance. inhibition, % at 20 µM. 61% of 2,500 active;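 note: plate controls were DMSO with enzyme for no effect and buffer wells lacking enzyme for full effect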
# Scp-1 MG ctr: counter-screen for Scp-1 inhibitors: colorimetric interference; shares compounds with Scp-1 inhibitor; Colorimetric interference counterscreen, malachite green absorbance 630 nm; apparent inhibition (interference), % at 20 µM; 2,500 tested, under 10 active; AID 540313;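 note: compounds added after enzyme reaction finished so only phosphate colour detection is probed; plate controls were DMSO wells with completed Scp-1 reaction for no effect and substrate wells lacking enzyme for full effect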
# Scp1 DSF: Scp-1 (human) binding by thermal shift | Recombinant SCP1, Sypro Orange thermal shift Tm | thermal shift relative to vanadate control, % at 40 µM | shares compounds with Scp-1 inhibitor | 25% of 1,500 active;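 active = substances whose mean melting-temperature shift, as a percentage of the reference inhibitor's shift, reaches about 5.3%, limit read from the data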;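 note: 0% = Tm of DMSO wells and 100% = Tm with sodium orthovanadate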
# Starred values were filed as active, the others as inactive; . = no result given; ! = not confirmed by another sample. An excerpt weighted towards active compounds, which were near 1.7% of everything screened.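 Rule for the calls, unless noted: active = inhibition of at least 30% at 20 µM; inactive = the rest.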
SMILES,STEP block,Scp-1 inhibitor,DNMT1 inh,CASP6 VEID inh,LMPTP inh,SUMO1 PPI mod,Scp-1 conf,Scp-1 MG ctr,others
Nc1cc([N+](=O)[O-])ccc1N1C(=O)CCCC1=O,4,64*,16,40*,2,-8,49*,-8,Scp1 DSF=-16
CSc1ccc(CCNS(=O)(=O)c2csc(C(N)=O)c2)cc1,0,-4,-2,0,0,32,5,-2,
COc1cc(C2C(C(=O)/C=C/c3ccccc3)=C(O)C(=O)N2c2ccccn2)ccc1O (stereo unspecified),1,-4,6,10,3,-8,.,.,
CC(C)Oc1ccc(CN=C(N)N=C(N)N)cc1Cl,-4,-5,-1,-1,-1,-2,.,.,
Cc1cccn2cc(CNc3ccccc3)nc12,3,-5,4,.,-1,3,.,.,
COc1ccc(NC(=O)Nc2ccc3c(c2)C(=O)N([C@H](C)CO)C[C@H](C)[C@@H](CN(C)C(=O)Nc2ccccc2)O3)cc1,-4,71*,4,1,-1,10,8,-10,
COc1ccc(Cn2c(C3CCCCC3)nc3c(c(=O)c4ccccc4n3C)c2=O)cc1,.,87*,.,.,.,.,55*,-10,Scp1 DSF=-29
c1ccc2[nH]c(-c3ccnc4ccccc34)nc2c1,2,100*!,-2,.,-1,-15,79*,-20,Scp1 DSF=-13
CC(Nc1ccc(F)cc1)=[N+](C)CCNS(=O)(=O)c1ccc(Cl)cc1,-1,103*,2,4,-1,1,89*,-11,Scp1 DSF=-29
CC(C)C[C@H]1CNC(=O)C(=O)N1C[C@H](Cc1ccc(O)cc1)NC(=O)CC12CC3CC(CC(C3)C1)C2,.,.,.,0,-1,3,.,.,
O=C(O)Cn1cnc2c(=S)nc[nH]c21,-2,-3,1,-1,0,3,.,.,
CC(C)(C)C(=O)COC(=O)c1cc(-c2ccncc2)nc2ccccc12,4,1,19,-2,0,-19,.,.,
CC1=C(C(=O)Nc2ccccc2)C(c2ccc(O)cc2)N2C(=O)CSC2=N1 (stereo unspecified),-3,-5,-5,.,0,0,.,.,
CC1(C)CC[C@]2(C(=O)O)CC[C@]3(C)C(=CC[C@@H]4[C@@]5(C)CC[C@H](O)C(C)(C)[C@@H]5CC[C@]43C)[C@@H]2C1,.,-6,29,8,-14,5,.,.,
COc1cc2c(C#CCO)c(-c3ccc(C#N)cc3)oc(=O)c2cc1OC,25,67*,-28,1,4,62*,33*,6,Scp1 DSF=5
CSc1ccc(NC(=O)Nc2ccc(C(=O)NCC(=O)O)cc2)cc1,11,52*,15,52*,39,10,36*,-21,Scp1 DSF=6.0*
COc1ccccc1CC(=O)Nc1nc(-c2ccc(F)c(F)c2)cs1,0,-14,3,-1,3,3,.,.,
Cc1cc(C)c2c(=N)c3ccccc3n(CCCCCCCCn3c4ccccc4c(=N)c4c(C)cc(C)nc43)c2n1,11,59*,13,18,87*,95*,5,15,
Cc1ccccc1NC(=O)C1c2cccc[n+]2CC(=O)N1c1c(C)cccc1C (stereo unspecified),3,89*,-14,.,-1,-2,91*,-9,Scp1 DSF=0

# Screening results: PubChem BioAssay, several laboratories
